# Screening results: PubChem BioAssay, several laboratories
# An excerpt weighted towards active compounds, which were near 1.3% of everything screened.
# DDE Tn6 FP inh = inhibitors of Tn6 peptide binding to fibrin DD(E), primary screen, biochemical, fluorescence polarization, human fibrin, Tn6 probe; Fibrin DD(E) TRITC-Tn6 fluorescence polarization displacement; actives 0.21% (n = 370,000); Fibrinogen beta chain (Homo sapiens), P02675; AID 720509, 2013; inhibition, % at 8.3 µM;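 active = inhibition above a per-campaign cutoff: mean of compounds within control limits plus 3 SD, cut at about 15% in these data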
# Target sequence (P02675 whole entry, looked up): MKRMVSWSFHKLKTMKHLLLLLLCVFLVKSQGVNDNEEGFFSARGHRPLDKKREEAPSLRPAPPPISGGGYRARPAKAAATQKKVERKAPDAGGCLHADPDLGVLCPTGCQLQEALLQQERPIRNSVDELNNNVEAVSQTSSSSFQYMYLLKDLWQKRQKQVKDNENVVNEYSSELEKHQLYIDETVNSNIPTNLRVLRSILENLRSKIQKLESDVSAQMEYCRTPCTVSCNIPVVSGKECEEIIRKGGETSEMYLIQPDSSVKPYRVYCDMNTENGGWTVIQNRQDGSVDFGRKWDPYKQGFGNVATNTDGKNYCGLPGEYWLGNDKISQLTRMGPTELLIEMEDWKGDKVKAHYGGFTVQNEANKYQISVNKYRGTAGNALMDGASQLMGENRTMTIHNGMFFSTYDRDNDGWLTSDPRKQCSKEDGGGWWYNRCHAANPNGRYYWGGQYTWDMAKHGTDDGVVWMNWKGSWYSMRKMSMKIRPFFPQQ
# Tn7 DDE FP = inhibitors of Tn7 peptide binding to fibrin DD(E), primary screen, biochemical, fluorescence polarization, human fibrin, Tn7 probe; Fibrinogen beta chain (Homo sapiens), P02675; FP displacement of FITC-Tn7 peptide from fibrin DD(E); 0% = median of compound wells per plate; inhibition, % at 8.3 µM; actives 0.13% (n = 370,000); AID 720508, 2013;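 active = inhibition above the mean of compounds falling within the control limits plus 3 SD of them, cut at about 14% in these data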
#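 Assay system: human fibrin DD(E) protein / Input: 2 µM fibrin DD(E) / Benchmarks: high control of 10 µM Aha-Tn7 peptide / Measured by: fluorescence polarization of the labelled Tn7 tracer / Medium: Tris buffer with calcium and detergent, pH 7.8 / Timing: 10 min compound pre-incubation, 3 h probe incubation at room temperature / Repeats: one replicate per compound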
# CendR NRP1 mod = modulators of CendR peptide binding to NRP-1, primary screen, biochemical, fluorescence polarization, uHTS | FAM-RPARPAR peptide binding to NRP-1 | inhibition, % at 25 µM | actives 0.85% (n = 360,000) | AID 602438, 2012;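 active = inhibition or corrected inhibition above about 18%, plus a signal ratio from 0.5 to 1.5, limit read from the data, passing the limit was not always enough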
# aDG glyco act = activators of alpha-DG glycosylation, primary screen, uHTS, Pro5-aDG cells, AlphaScreen | actives 0.22% (n = 360,000) | activation, % at 10 µM | alpha-DG glycosylation AlphaScreen (IIH6); 0% Pro5, 100% B10-LARGE cell signal;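 active = activation of at least 8% versus controls, or a plate z-score of at least 8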;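 note: Pro5 are CHO cells carrying HIG-tagged alpha-DG that lacks glycosylation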
# aDG glyco conf = alpha-DG glycosylation enhancers, retest, confirmation, single concentration, Pro5-aDG cells. shares compounds with aDG glyco act. IIH6 AlphaLISA; scaled to LARGE-overexpressing B10 cells as 100%. activation, % at 10 µM (by protocol). actives 17% (n = 600). AID 651671, 2012;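 active = activation of at least 7% in one or more replicates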;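 note: cells exposed to compound for two days before detection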
# A number is an active result; n = inactive; x = no result shown.
SMILES,DDE Tn6 FP inh,Tn7 DDE FP,CendR NRP1 mod,aDG glyco act,aDG glyco conf
O=C(C1CCN(S(=O)(=O)c2c(Cl)cccc2Cl)CC1)N1CCCCCCC1,n,n,n,n,x
O=C(NNc1ccnc2cc(Cl)ccc12)C1CCCCC1,n,n,n,10.0,n
CC(C)c1cc(-c2cc(-c3ccccc3)on2)nc(NC2CCCC2)n1,n,n,n,n,x
O=C(C1CCN(c2nnc(-n3cccc3)s2)CC1)N1CCN(c2cccc(C(F)(F)F)c2)CC1,n,n,n,8.0,n
CCOC(=O)C1=CC[C@@H](c2ccccc2)N(S(=O)(=O)c2ccc(C)cc2)[C@H]1C#N,n,n,n,n,x
CN1CCN(CC(=O)Nc2nc(-c3c[nH]c4ccccc34)cs2)CC1,n,n,n,n,x
COc1cc(O)c2c(c1)OC(c1ccc(O)cc1)CC2=O (configuration not stated),n,n,n,12.7,n
CCOc1cccc(-c2cc(N3CCN(CCO)CC3)n3nccc3n2)c1,n,n,n,6.0,n
Cc1ccccc1-c1cnc2c(c1)C(=O)N([C@@H](C)CO)C[C@@H](C)[C@H](CN(C)Cc1ccccc1F)O2,n,n,n,n,x
Cc1ccc(C(C)C)c(OCCn2ccnc2C)c1,n,n,n,n,x
COc1ccc(CN2C[C@H](COCc3ccccc3)Oc3cccc(Oc4ccc(C(C)C)cc4)c3S2(=O)=O)cc1,n,n,x,x,x
O=C(CNC(=O)c1cccc(F)c1)N/N=C/c1ccc([N+](=O)[O-])s1,n,n,n,10.9,n
O=C(Nc1ccc2c(c1)OCO2)NC1CCN(S(=O)(=O)c2ccc(F)cc2)CC1,n,n,x,x,x
c1ccc(Oc2nc(-c3ccccn3)nc3ccccc23)cc1,n,n,n,2.4,2.8
O=C(CCCOc1ccccc1)N1CCc2ccccc2C1,n,n,n,n,x
CCCCN(C)C(=O)c1ccc(Nc2nc(C(N)Cc3ccc(C(F)(F)F)cc3)cs2)nc1 (configuration not stated),n,n,n,n,x
CN1CCN(c2ccc(S(=O)(=O)N3CCCCC3)cc2NC(=O)/C=C/c2ccc(OC(F)F)cc2)CC1,n,n,n,7.5,17.3
NS(=O)(=O)c1ccc(CCNCc2cc(Br)ccc2OCc2ccccc2F)cc1,n,n,n,7.6,n
N=c1n(CC(=O)c2ccc([N+](=O)[O-])cc2)c2ccccc2n1Cc1ccccc1,n,n,n,n,x
Cc1ccccc1OCC(=O)N/N=C/c1ccc([N+](=O)[O-])o1,n,n,n,7.9,n
Oc1cc2c(cc1O)[C@H]1c3ccc(O)c(O)c3OC[C@@]1(O)C2,n,n,n,n,x
CCOC(=O)c1c2c3c(cccc3n(C)c1=O)C(=O)c1ccccc1-2,n,n,n,n,x
CC1(c2nnnn2-c2ccc3c(c2)OCCO3)CCC(=O)N1C1CCN(Cc2ccccc2)CC1 (configuration not stated),n,n,n,n,x
O=C(NCC1CCCO1)C1CCN(C2CCN(C(=O)CC3CCCC3)CC2)CC1 (configuration not stated),n,n,n,3.7,n
CC(=O)N1CCCc2cc(S(=O)(=O)N3CCC(C)CC3)ccc21,n,n,n,22.9,n
SMILES,DDE Tn6 FP inh,Tn7 DDE FP,CendR NRP1 mod,aDG glyco act,aDG glyco conf
O=C1CC(N2CCN(c3nc4ccccc4s3)CC2)C(=O)N1c1ccc(F)cc1 (configuration not stated),n,n,n,n,x
CC(=O)c1c(C)[nH]c(C(=O)OCc2ccc(Br)cc2)c1C,n,n,n,9.0,n
COCCCNC(=S)NNC(=O)c1ccccc1Br,n,n,n,n,x
CCN1CCc2c(sc(NC(=O)c3ccc(S(=O)(=O)N4CCCC4)cc3)c2C(=O)NC)C1,n,n,n,46.6,n
O=C(Nc1ccc(C(=O)O)cc1)Nc1cccc2ccccc12,n,n,n,n,x
CCS(=O)(=O)N1CCCC(C(=O)c2ccc(OC)cc2C)C1 (configuration not stated),n,n,n,24.6,n
CN(C)c1nc(Oc2ccc(=O)n(C)n2)nc(N2CCOCC2)n1,n,n,n,6.9,n
CCOc1cc(/C=N/NC(=O)c2ccc(N(C)S(=O)(=O)c3ccccc3)cc2)ccc1OC,n,n,n,2.4,n
C=CCNC(=S)N/N=C/c1ccc(C(C)(C)C)cc1,n,n,n,8.6,n
CCc1nnc(NC(=O)CCC(=O)N2CCCC2)s1,n,n,n,n,x
Cc1c(O)cc2c(c1O)C(=O)CC(c1ccc(O)cc1)O2 (configuration not stated),n,n,n,4.7,n
CCc1nc2ccc(C(=O)NCc3ccccc3OC)cn2c1N(CC)CCOC,n,n,n,n,x
Cc1ccc(S(=O)(=O)N2[C@H](CC(=O)c3ccc(F)cc3)OC[C@@H]2C)cc1,n,n,n,n,x
O=C(CNc1cccc([N+](=O)[O-])c1)N/N=C/c1ccc([N+](=O)[O-])o1,n,n,n,18.9,4.7
C=CCN1C(=O)C(Cc2ccc(OCC)cc2)S/C1=N\N=C\c1cccs1 (configuration not stated),n,n,n,n,x
CN(c1ccccc1)S(=O)(=O)c1cccc(NC(=O)c2ccncc2)c1,n,n,n,n,x
Cc1ccc(NC(=O)C(c2ccccc2)N2CCN(CC(=O)N3CCOCC3)CC2)cc1 (configuration not stated),n,n,n,n,x
O=C(Nc1ccccc1Cl)C1C(c2ccccc2)C1(Cl)Cl (configuration not stated),n,n,n,6.2,n
CN1/C(=C\C(=O)c2ccco2)C(C)(C)c2ccccc21,n,n,n,4.3,n
CCC(C)(C)c1ccc(Oc2cccc(C(=O)O)c2)cc1,n,n,n,n,x
COc1cc2[nH]c3c(=O)n4c(nc3c2cc1OC)SCCC4,n,n,n,31.1,21.6
COC(=O)/C=C1\OC(C)c2ccccc21 (configuration not stated),n,n,x,x,x
Cc1ccc(OC2CCN(C(=O)[C@@H](Cc3ccccc3)NC(=O)[C@H]3O[C@@H](n4ccc(=O)[nH]c4=O)[C@H](O)[C@@H]3O)CC2)cc1,n,n,x,x,x
Cc1cccc(N2CCN(C(=O)CSCc3c(C)noc3C)CC2)c1C,x,x,n,6.8,n
Cc1nn(C)c(C)c1/C=C/C(=O)c1ccc(Cl)cc1Cl,n,n,n,8.4,n
CN1CCc2c(sc(NC(=O)c3ccc(S(=O)(=O)N4CCCC4)cc3)c2C(N)=O)C1,n,n,n,13.7,n
COC(=O)[C@H](CC(C)C)N(Cc1ccccc1)S(=O)(=O)N(Cc1ccccc1)[C@@H](CC(C)C)C(=O)OC,n,n,n,n,x
C=CCN1C(=O)[C@]2(OCCC=C[C@H]2C)c2cc(OC)ccc21,n,n,x,x,x
CC(c1ccccc1)n1cc(C(=O)NCCCN2CCCC2)nn1 (configuration not stated),n,n,x,x,x
